According to ChEMBL document CHEMBL1123790, “Stereospecificity of the chloride ion channel: the action of chiral clofibric acid analogues” (J Med Chem, 1987):
pIC50: −log10 of the molar value. One block for each compound: values may come before it.

How the values were obtained:
Rattus norvegicus [1] = species on record: Rattus norvegicus; assay: Maximum number of spikes elicited by strong depolarizing pulses in rat extensor digitorum longus(EDL) muscle fibers was determined at a concentration of 230 uM; format: functional
Procedure, shortened: (§1)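 Male Wistar rat (180–220 g) EDL muscles in Ringer's bath at 30 ± 1 °C, pH 7.3–7.4. Two intracellular microelectrodes (current electrode within 100 μm of voltage electrode). Square-wave constant-current pulses applied after holding at -80 mV. Latency = maximum delay to action potential onset; threshold = minimal long-pulse current for one spike; spikes = maximum with strong depolarization. Mean ± SEM; Student's t test.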

Rattus norvegicus [2] = species on record: Rattus norvegicus; assay: Latency in rat extensor digitorum longus(EDL) muscle fibers was determined at a concentration of 230 uM; format: functional; procedure, shortened: as §1
Rattus norvegicus [3] = species on record: Rattus norvegicus; assay: Resting membrane potential determined in rat extensor digitorum longus(EDL) muscle fibers at a concentration of 230 uM; format: functional; procedure, shortened: as §1
Rattus norvegicus [4] = species on record: Rattus norvegicus; assay: Minimal current intensity for a long pulse for a single action potential in rat extensor digitorum longus(EDL) muscle fibers was determined at a concentration of 230 uM; format: functional; procedure, shortened: as §1
Rattus norvegicus [5] = species on record: Rattus norvegicus; assay: Number of fibres over number of preparation sampled was determined at a concentration of 230 uM; format: functional
Rattus norvegicus [6] = species on record: Rattus norvegicus; assay: Resting membrane potential determined in rat extensor digitorum longus(EDL) muscle fibers at a concentration of 92 uM; format: functional; procedure, shortened: as §1
Rattus norvegicus [7] = species on record: Rattus norvegicus; assay: Number of fibres over number of preparation sampled was determined at a concentration of 92 uM; format: functional
Rattus norvegicus [8] = species on record: Rattus norvegicus; assay: Minimal current intensity for a long pulse for a single action potential in rat extensor digitorum longus(EDL) muscle fibers was determined at a concentration of 92 uM; format: functional; procedure, shortened: as §1
Rattus norvegicus [9] = species on record: Rattus norvegicus; assay: Concentration required to block 50% chloride conductance in rat extensor digitorum longus(EDL) muscle fibers; format: functional, organism-based
Procedure, shortened: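 Male Wistar rats (180–220 g); EDL muscles in bath at 30 ± 1 °C, perfused with Ringer's (normal or Cl⁻-free methyl sulfate) containing compound, pH 7.3–7.4, from 10^-3 g/mL stocks in 1% NaHCO3. Intracellular microelectrode cable analysis; GCl = mean Gm − mean GK. Three or more concentrations (5–230 μM); curves fit to single-site binding by nonlinear least squares, IC50 ± SD.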

Rattus norvegicus [10] = species on record: Rattus norvegicus; assay: Maximum number of spikes elicited by strong depolarizing pulses in rat extensor digitorum longus(EDL) muscle fibers was determined at a concentration of 92 uM; format: functional; procedure, shortened: as §1
Rattus norvegicus [11] = species on record: Rattus norvegicus; assay: Latency was determined in rat extensor digitorum longus(EDL) muscle fibers at a concentration of 92 uM; format: functional; procedure, shortened: as §1
Rattus norvegicus [12] = species on record: Rattus norvegicus; assay: Resting membrane potential in rat extensor digitorum longus(EDL) muscle fibers was determined at a concentration of 92 uM; format: functional
Procedure, shortened: (§2)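 EDL fibres from male Wistar rats (180–220 g), in Ringer's at 30 ± 1 °C, pH 7.3–7.4, drug diluted from bicarbonate stock. Two intracellular microelectrodes within 100 μm; fibre held at -80 mV by holding current, then square-wave constant-current depolarizing pulses. Read-outs: resting potential, latency to action potential, threshold current (long pulse), maximal spike number; mean ± SEM, fibres/preparations counted; Student's t test.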

Rattus norvegicus [13] = species on record: Rattus norvegicus; assay: Latency in rat extensor digitorum longus(EDL) muscle fibers was determined at a concentration of 92 uM; format: functional; procedure, shortened: as §2
Rattus norvegicus [14] = species on record: Rattus norvegicus; assay: Maximum number of spikes elicited by strong depolarizing pulses in rat extensor digitorum longus muscle fibers was determined at a concentration of 92 uM; format: functional; procedure, shortened: as §2
Rattus norvegicus [15] = species on record: Rattus norvegicus; assay: Number of fibres over number of preparation sampled was determined at a concentration of; format: functional
Rattus norvegicus [16] = species on record: Rattus norvegicus; assay: Latency in rat extensor digitorum longus(EDL) muscle fibers was determined at a concentration of 20 uM; format: functional; procedure, shortened: as §1
Rattus norvegicus [17] = species on record: Rattus norvegicus; assay: Minimal current intensity for a long pulse for a single action potential in rat extensor digitorum longus muscle fibers was determined at a concentration of 20 uM; format: functional; procedure, shortened: as §1
Rattus norvegicus [18] = species on record: Rattus norvegicus; assay: Resting membrane potential determined in rat extensor digitorum longus(EDL) muscle fibers at a concentration of 20 uM; format: functional; procedure, shortened: as §1
Rattus norvegicus [19] = species on record: Rattus norvegicus; assay: Maximum number of spikes elicited by strong depolarizing pulses in rat extensor digitorum longus muscle fibers was determined at a concentration of 20 uM; format: functional; procedure, shortened: as §1
Rattus norvegicus [20] = species on record: Rattus norvegicus; assay: Number of fibres over number of preparation sampled was determined at a concentration of 20 uM; format: functional; procedure, shortened: as §2
Rattus norvegicus [21] = species on record: Rattus norvegicus; assay: Maximum number of spikes elicited by strong depolarizing pulses in rat extensor digitorum longus(EDL) muscle fibers was determined at a concentration of 20 uM; format: functional; procedure, shortened: as §2
Rattus norvegicus [22] = species on record: Rattus norvegicus; assay: Minimal current intensity for a long pulse for a single action potential in rat extensor digitorum longus(EDL) muscle fibers was determined at a concentration of 20 uM; format: functional; procedure, shortened: as §2
Rattus norvegicus [23] = species on record: Rattus norvegicus; assay: Resting membrane potential in rat extensor digitorum longus(EDL) muscle fibers was determined at a concentration of 230 uM; format: functional; procedure, shortened: as §2
Rattus norvegicus [24] = assay: Concentration to block chloride membrane conductance (G Cl) in rat extensor digitorum longus (EDL) muscle fibers (in vivo and in vitro); format: functional, organism-based
Procedure, shortened: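 Male Wistar rats 180–220 g; EDL muscles in bath at 30 ± 1 °C, perfused with Ringer's (normal or Cl⁻-free methyl sulfate), pH 7.3–7.4; compounds from 10^-3 g/mL stock in 1% NaHCO3, tested 5–230 μM. Intracellular microelectrode cable analysis; GCl = mean Gm minus mean GK; ≥3 concentrations; single-site binding fit by nonlinear least squares gives IC50 ± SD.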

Compound: C[C@@H](Oc1ccc(Cl)cc1)C(=O)O
No. of spikes (Rattus norvegicus [1]): 6.5
Latency (Rattus norvegicus [2]): 6.2 ms
Resting potential (Rattus norvegicus [3]): 73 -mV
Threshold current (Rattus norvegicus [4]): 90 nA
Fibers/preparations (Rattus norvegicus [5]): 8

Compound: CC(Oc1ccc(Cl)cc1)C(=O)O (racemic)
Resting potential (Rattus norvegicus [6]): 74 -mV
Fibers/preparations (Rattus norvegicus [7]): 18
Threshold current (Rattus norvegicus [8]): 79.1 nA
pIC50 (Rattus norvegicus [9]): 4.09
No. of spikes (Rattus norvegicus [10]): 12.5
Latency (Rattus norvegicus [11]): 24.3 ms

pIC50 (Rattus norvegicus [9]): 4.36
Compound: CCC(Oc1ccc(Cl)cc1)C(=O)O (racemic)
Fibers/preparations (Rattus norvegicus [7]): 12
Threshold current (Rattus norvegicus [8]): 67.3 nA
Resting potential (Rattus norvegicus [12]): < 65 -mV
Latency (Rattus norvegicus [13]): <18.3 ms
No. of spikes (Rattus norvegicus [14]): <15.6

Compound: C[C@H](Oc1ccc(Cl)cc1)C(=O)O
Fibers/preparations (Rattus norvegicus [15]): 15
pIC50 (Rattus norvegicus [9]): 4.92
Latency (Rattus norvegicus [16]): <45.5 ms
Threshold current (Rattus norvegicus [17]): <65 nA
Resting potential (Rattus norvegicus [18]): 70 -mV
No. of spikes (Rattus norvegicus [19]): <18

pIC50 (Rattus norvegicus [9]): 4.99
Compound: CC[C@H](Oc1ccc(Cl)cc1)C(=O)O
Latency (Rattus norvegicus [16]): <30.2 ms
Fibers/preparations (Rattus norvegicus [20]): 8
Resting potential (Rattus norvegicus [18]): 68 -mV
No. of spikes (Rattus norvegicus [21]): <15
Threshold current (Rattus norvegicus [22]): 65 nA

Compound: CC[C@@H](Oc1ccc(Cl)cc1)C(=O)O
No. of spikes (Rattus norvegicus [1]): 6.5
Latency (Rattus norvegicus [2]): 5.2 ms
Threshold current (Rattus norvegicus [4]): 121 nA
Fibers/preparations (Rattus norvegicus [5]): 13
Resting potential (Rattus norvegicus [23]): 70 -mV

pIC50 (Rattus norvegicus [24]): 3.69
Compound: CC(C)(Oc1ccc(Cl)cc1)C(=O)O [CLOFIBRIC ACID]
